Data as given in ChEMBL document CHEMBL3351454, “Design, synthesis, antimicrobial evaluation and molecular docking studies of some new thiophene, pyrazole and pyridone derivatives bearing sulfisoxazole moiety” (2014).
≈ marks a conversion by molar mass, not a printed value.

What was measured:
Format in all cases: functional
Streptococcus pneumoniae [1] = assay: Antimicrobial activity against Streptococcus pneumoniae RCMB 010010 assessed as inhibition zone at 5 mg/ml after 24 hrs; conditions: RCMB 010010, 24 h, read-out: IZ
Summary of the method: (§1)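 Agar diffusion on nutrient agar seeded with 10^6 CFU/mL bacteria. Filter-paper disks were loaded with 100 µL of a 5 mg/mL compound solution in DMF, with a DMF-only control. Incubation was 37 °C for 24 h. Inhibition zone in mm (mean ± SD, triplicate plates) was measured beyond the 6 mm diameter.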

Streptococcus pneumoniae [2] = assay: Antimicrobial activity against Streptococcus pneumoniae RCMB 010010 assessed as absence of turbidity after 24 hrs; conditions: RCMB 010010, 24 h
Summary of the method: (§2)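 Broth microdilution in Müller–Hinton broth. DMF stocks at 1000 µg/mL were diluted in broth to give twofold serial dilutions over 500–0.007 µg/mL. Bacterial inoculum was about 10^6 CFU/mL in 96-well plates, sealed and incubated at 37 °C for 24 h in a humid chamber. MIC was taken as the lowest concentration with no visible turbidity. DMF and uninoculated-medium controls were included. Only compounds giving zones >10 mm were tested.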

Bacillus subtilis [3] = assay: Antimicrobial activity against Bacillis subtilis RCMB 010067 assessed as inhibition zone at 5 mg/ml after 24 hrs; conditions: RCMB 010067, 24 h, read-out: IZ; summary of the method: as §1
Bacillus subtilis [4] = assay: Antimicrobial activity against Bacillis subtilis RCMB 010067 assessed as absence of turbidity after 24 hrs; conditions: RCMB 010067, 24 h; summary of the method: as §2
[5] = tested on: Staphylococcus epidermidis; assay: Antimicrobial activity against Staphylococcus epidermidis RCMB 010024 assessed as inhibition zone at 5 mg/ml after 24 hrs; conditions: RCMB 010024, 24 h, read-out: IZ; summary of the method: as §1
[6] = tested on: Staphylococcus epidermidis; assay: Antimicrobial activity against Staphylococcus epidermidis RCMB 010024 assessed as absence of turbidity after 24 hrs; conditions: RCMB 010024, 24 h; summary of the method: as §2
Escherichia coli [7] = assay: Antimicrobial activity against Escherichia coli RCMB 010052 assessed as inhibition zone at 5 mg/ml after 24 hrs; conditions: RCMB 010052, 24 h, read-out: IZ; summary of the method: as §1
Escherichia coli [8] = assay: Antimicrobial activity against Escherichia coli RCMB 010052 assessed as absence of turbidity after 24 hrs; conditions: RCMB 010052, 24 h; summary of the method: as §2
Klebsiella pneumoniae [9] = assay: Antimicrobial activity against Klebsiella pneumoniae RCMB 010093 assessed as inhibition zone at 5 mg/ml after 24 hrs; conditions: RCMB 010093, 24 h, read-out: IZ; summary of the method: as §1
Klebsiella pneumoniae [10] = assay: Antimicrobial activity against Klebsiella pneumoniae RCMB 010093 assessed as absence of turbidity after 24 hrs; conditions: RCMB 010093, 24 h; summary of the method: as §2
Aspergillus fumigatus [11] = assay: Antifungal activity against Aspergillus fumigatus RCMB 02568 assessed as inhibition zone at 5 mg/ml after 48 hrs; conditions: RCMB 02568, 48 h, read-out: IZ
Summary of the method: (§3)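 Disk diffusion on nutrient agar seeded with 10^4 CFU/mL fungus. Sterile filter-paper disks carried 100 µL of a 5 mg/mL DMF solution, and DMF alone served as control. Plates were incubated at 25 °C for 48 h. Mean inhibition zone in mm ± SD was read beyond the 6 mm diameter, in triplicate.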

Aspergillus fumigatus [12] = assay: Antifungal activity against Aspergillus fumigatus RCMB 02568 assessed as absence of turbidity after 48 hrs; conditions: RCMB 02568, 48 h
Summary of the method: as §2, with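 “Sabouraud liquid medium.” for “Müller–Hinton broth.”, “Fungal” for “Bacterial”, “10^4” for “10^6”, “25” for “37”, “48” for “24”, “included.” for “included. Only compounds giving zones >10 mm were tested.”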

[13] = tested on: Syncephalastrum racemosum; assay: Antifungal activity against Syncephalastrum racemosum RCMB 05922 assessed as inhibition zone at 5 mg/ml after 48 hrs; conditions: RCMB 05922, 48 h, read-out: IZ
[14] = tested on: Syncephalastrum racemosum; assay: Antifungal activity against Syncephalastrum racemosum RCMB 05922 assessed as absence of turbidity after 48 hrs; conditions: RCMB 05922, 48 h
Geotrichum candidum [15] = assay: Antifungal activity against Geotrichum candidum RCMB 05097 assessed as inhibition zone at 5 mg/ml after 48 hrs; conditions: RCMB 05097, 48 h, read-out: IZ; summary of the method: as §3
Geotrichum candidum [16] = assay: Antifungal activity against Geotrichum candidum RCMB 05097 assessed as absence of turbidity after 48 hrs; conditions: RCMB 05097, 48 h
Summary of the method: as §2, with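 “Sabouraud liquid medium.” for “Müller–Hinton broth.”, “Fungal” for “Bacterial”, “10^4” for “10^6”, “25” for “37”, “48” for “24”, “included.” for “included. Only compounds giving zones >10 mm were tested.”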

Row | MIC (Streptococcus pneumoniae [2]) [µg/mL] | MIC (Bacillus subtilis [4]) [µg/mL] | MIC [6] [µg/mL] | MIC (Escherichia coli [8]) [µg/mL] | MIC (Klebsiella pneumoniae [10]) [µg/mL] | MIC (Aspergillus fumigatus [12]) [µg/mL] | MIC [14] [µg/mL] | MIC (Geotrichum candidum [16]) [µg/mL] | SMILES | zone of inhibition at 5000 µg/mL (Streptococcus pneumoniae [1]) [mm] | zone of inhibition at 5000 µg/mL (Bacillus subtilis [3]) [mm] | zone of inhibition at 5000 µg/mL [5] [mm] | zone of inhibition at 5000 µg/mL (Escherichia coli [7]) [mm] | zone of inhibition at 5000 µg/mL (Klebsiella pneumoniae [9]) [mm] | zone of inhibition at 5000 µg/mL (Aspergillus fumigatus [11]) [mm] | zone of inhibition at 5000 µg/mL [13] [mm] | zone of inhibition at 5000 µg/mL (Geotrichum candidum [15]) [mm]
1 | 62.5 (≈ 143 µM) | 7.81 (≈ 17.8 µM) | 1.95 (≈ 4.45 µM) | 125 (≈ 285 µM) | 3.9 (≈ 8.89 µM) | 15.6 (≈ 35.6 µM) | 15.6 (≈ 35.6 µM) | 7.81 (≈ 17.8 µM) | Cc1noc(NS(=O)(=O)c2ccc(NC(=O)/C(C#N)=N/Nc3ccccc3)cc2)c1C | 15.5 | 18.4 | 19.8 | 13.5 | 19.1 | 16.5 | 17.3 | 17.8
2 |  |  |  |  |  | 0.12 (≈ 0.13 µM) | 7.81 (≈ 8.45 µM) | 0.007 (≈ 0.00758 µM) | C[C@@H]1[C@H](O)[C@@H](C)/C=C/C=C/C=C/C=C/C=C/C=C/C=C/[C@H](O[C@@H]2O[C@H](C)[C@@H](O)[C@H](N)[C@@H]2O)C[C@@H]2O[C@](O)(C[C@@H](O)C[C@@H](O)[C@H](O)CC[C@@H](O)C[C@@H](O)CC(=O)O[C@H]1C)C[C@H](O)[C@H]2C(=O)O [AMPHOTERICIN B] |  |  |  |  |  | 23.7 | 19.7 | 28.7
3 | 0.12 (≈ 0.343 µM) | 0.24 (≈ 0.687 µM) | 0.06 (≈ 0.172 µM) |  |  |  |  |  | CC1(C)S[C@@H]2[C@H](NC(=O)[C@H](N)c3ccccc3)C(=O)N2[C@H]1C(=O)O [AMPICILLIN] | 23.8 | 32.4 | 25.4 |  |  |  |  | 
4 | 62.5 (≈ 123 µM) | 15.6 (≈ 30.7 µM) | 125 (≈ 246 µM) | 500 (≈ 983 µM) | 125 (≈ 246 µM) | 31.2 (≈ 61.4 µM) | 62.5 (≈ 123 µM) | 15.6 (≈ 30.7 µM) | Cc1noc(NS(=O)(=O)c2ccc(NC(=O)c3c(Nc4ccccc4)sc(C#N)c3N)cc2)c1C | 15.2 | 17.4 | 14.2 | 11.2 | 13.6 | 16.3 | 15.2 | 17.3

The remaining lines, values behind:

Row | SMILES | MIC (Streptococcus pneumoniae [2]) [µg/mL] | MIC (Bacillus subtilis [4]) [µg/mL] | MIC [6] [µg/mL] | MIC (Escherichia coli [8]) [µg/mL] | MIC (Klebsiella pneumoniae [10]) [µg/mL] | MIC (Aspergillus fumigatus [12]) [µg/mL] | MIC [14] [µg/mL] | MIC (Geotrichum candidum [16]) [µg/mL] | zone of inhibition at 5000 µg/mL (Streptococcus pneumoniae [1]) [mm] | zone of inhibition at 5000 µg/mL (Bacillus subtilis [3]) [mm] | zone of inhibition at 5000 µg/mL [5] [mm] | zone of inhibition at 5000 µg/mL (Escherichia coli [7]) [mm] | zone of inhibition at 5000 µg/mL (Klebsiella pneumoniae [9]) [mm] | zone of inhibition at 5000 µg/mL (Aspergillus fumigatus [11]) [mm] | zone of inhibition at 5000 µg/mL [13] [mm] | zone of inhibition at 5000 µg/mL (Geotrichum candidum [15]) [mm]
5 | Cc1noc(NS(=O)(=O)c2ccc(N)cc2)c1C [SULFISOXAZOLE] | 1.95 (≈ 7.29 µM) | 0.98 (≈ 3.67 µM) | 7.81 (≈ 29.2 µM) | 62.5 (≈ 234 µM) | 7.81 (≈ 29.2 µM) | 62.5 (≈ 234 µM) | 125 (≈ 468 µM) | 15.6 (≈ 58.5 µM) | 19.6 | 20.8 | 17.5 | 15.2 | 18.2 | 15.1 | 13.2 | 16.8
6 | Cc1noc(NS(=O)(=O)c2ccc(NC(=O)/C(C#N)=C/N(C)C)cc2)c1C | 1.95 (≈ 5.01 µM) | 0.98 (≈ 2.52 µM) | 7.81 (≈ 20.1 µM) | 31.2 (≈ 80.2 µM) | 15.6 (≈ 40.1 µM) | 7.81 (≈ 20.1 µM) | 0.98 (≈ 2.52 µM) | 0.98 (≈ 2.52 µM) | 20 | 21.4 | 18.2 | 16.3 | 17.1 | 18.3 | 21.1 | 21.3
7 | CCOc1ccc(N/N=C(\C#N)C(=O)Nc2ccc(S(=O)(=O)Nc3onc(C)c3C)cc2)cc1 | 1.95 (≈ 4.04 µM) | 1.95 (≈ 4.04 µM) | 7.81 (≈ 16.2 µM) | 31.2 (≈ 64.8 µM) | 31.2 (≈ 64.8 µM) | 3.9 (≈ 8.08 µM) | 3.9 (≈ 8.08 µM) | 0.98 (≈ 2.03 µM) | 19.6 | 20 | 17.6 | 15.9 | 16.3 | 19.3 | 18.6 | 21.4
